Changes are numbered by the printed parent chain.
Assays:
Conditions in all cases: stereoisomer not certain
OR2T6 C23G = test system: T1, OR2T6 C23G
T1 sequence (whole entry): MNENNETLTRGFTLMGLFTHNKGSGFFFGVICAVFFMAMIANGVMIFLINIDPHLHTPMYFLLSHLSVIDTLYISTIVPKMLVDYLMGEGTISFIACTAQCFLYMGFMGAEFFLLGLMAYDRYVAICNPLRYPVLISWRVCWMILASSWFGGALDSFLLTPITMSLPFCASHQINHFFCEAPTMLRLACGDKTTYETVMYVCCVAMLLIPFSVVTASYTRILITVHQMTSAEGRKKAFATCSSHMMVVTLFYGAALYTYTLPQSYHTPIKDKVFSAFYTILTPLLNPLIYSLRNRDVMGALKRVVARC
How it was run: (§1)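 Values were gathered from published papers (main text and supplementary material), with extra details requested from the original authors when needed, and checked for typos and inconsistencies. Each receptor–molecule pair is called responsive (active) if the original authors judged the measured signal statistically different from baseline, and non-responsive (inactive) otherwise. Assay methods varied by source, often transient mammalian cell-line luciferase assays. Recorded details include cell line, G-protein, co-transfected protein and tags.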

OR2T7 = test system: T2, OR2T7
T2 sequence (whole entry): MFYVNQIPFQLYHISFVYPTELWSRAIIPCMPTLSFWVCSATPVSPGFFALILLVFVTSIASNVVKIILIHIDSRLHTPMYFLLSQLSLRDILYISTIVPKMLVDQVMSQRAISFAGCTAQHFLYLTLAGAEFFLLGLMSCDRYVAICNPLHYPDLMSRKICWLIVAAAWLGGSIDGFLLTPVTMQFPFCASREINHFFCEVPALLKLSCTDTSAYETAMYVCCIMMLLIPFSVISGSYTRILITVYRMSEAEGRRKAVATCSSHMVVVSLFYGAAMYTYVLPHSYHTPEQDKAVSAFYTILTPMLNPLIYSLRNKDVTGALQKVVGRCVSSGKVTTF
How it was run: as §1

OR2T8 (Homo sapiens) = target: T3, OR2T8 (Homo sapiens) (UniProt A6NH00)
T3 sequence (whole entry): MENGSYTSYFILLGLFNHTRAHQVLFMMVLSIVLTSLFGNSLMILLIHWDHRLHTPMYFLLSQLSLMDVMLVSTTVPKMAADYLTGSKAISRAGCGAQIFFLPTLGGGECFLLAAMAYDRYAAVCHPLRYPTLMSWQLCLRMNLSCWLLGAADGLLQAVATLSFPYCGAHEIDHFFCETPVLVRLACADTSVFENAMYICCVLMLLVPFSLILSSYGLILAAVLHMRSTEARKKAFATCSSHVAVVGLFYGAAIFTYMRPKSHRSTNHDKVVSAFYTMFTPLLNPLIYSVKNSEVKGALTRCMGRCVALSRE
How it was run: as §1

OR2V1 (Homo sapiens) = target: T4, OR2V1 (Homo sapiens) (UniProt Q8NHB1)
T4 sequence (whole entry): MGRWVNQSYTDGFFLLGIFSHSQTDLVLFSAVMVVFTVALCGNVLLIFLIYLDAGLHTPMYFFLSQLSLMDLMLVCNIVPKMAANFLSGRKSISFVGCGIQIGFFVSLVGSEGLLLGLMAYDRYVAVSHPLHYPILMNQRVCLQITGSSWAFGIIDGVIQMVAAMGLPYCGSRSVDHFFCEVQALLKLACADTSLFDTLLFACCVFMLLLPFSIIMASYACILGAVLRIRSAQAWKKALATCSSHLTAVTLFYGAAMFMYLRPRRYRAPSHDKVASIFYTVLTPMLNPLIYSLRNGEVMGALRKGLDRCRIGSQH
How it was run: as §1

OR2V2 (Homo sapiens) = target: T5, OR2V2 (Homo sapiens) (UniProt Q96R30)
T5 sequence (whole entry): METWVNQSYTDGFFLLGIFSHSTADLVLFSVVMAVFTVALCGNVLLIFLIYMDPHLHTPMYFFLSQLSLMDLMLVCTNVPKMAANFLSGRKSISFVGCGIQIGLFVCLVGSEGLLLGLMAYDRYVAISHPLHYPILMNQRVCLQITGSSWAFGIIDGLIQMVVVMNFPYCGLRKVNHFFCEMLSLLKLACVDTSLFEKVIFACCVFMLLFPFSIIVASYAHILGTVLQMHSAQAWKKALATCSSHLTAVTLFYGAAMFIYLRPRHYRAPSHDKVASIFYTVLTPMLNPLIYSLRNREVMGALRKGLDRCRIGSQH
How it was run: as §1

OR2W1 (Homo sapiens) = target: T6, OR2W1 (Homo sapiens) (UniProt Q9Y3N9)
T6 sequence (whole entry): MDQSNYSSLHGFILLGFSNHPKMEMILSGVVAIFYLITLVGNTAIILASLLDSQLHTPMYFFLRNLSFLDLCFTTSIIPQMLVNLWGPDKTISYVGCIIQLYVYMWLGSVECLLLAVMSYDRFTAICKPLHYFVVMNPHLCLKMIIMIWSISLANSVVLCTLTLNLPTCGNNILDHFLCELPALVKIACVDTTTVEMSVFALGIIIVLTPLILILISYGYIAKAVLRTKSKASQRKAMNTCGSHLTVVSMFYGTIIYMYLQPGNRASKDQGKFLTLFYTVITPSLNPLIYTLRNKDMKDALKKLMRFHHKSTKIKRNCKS
How it was run: as §1

OR2W1 G96V = test system: T7, OR2W1 G96V
T7 sequence (whole entry): T6 sequence (whole entry) with G96V
How it was run: as §1

OR2W3 (Homo sapiens) = target: T8, OR2W3 (Homo sapiens) (UniProt Q7Z3T1)
T8 sequence (whole entry): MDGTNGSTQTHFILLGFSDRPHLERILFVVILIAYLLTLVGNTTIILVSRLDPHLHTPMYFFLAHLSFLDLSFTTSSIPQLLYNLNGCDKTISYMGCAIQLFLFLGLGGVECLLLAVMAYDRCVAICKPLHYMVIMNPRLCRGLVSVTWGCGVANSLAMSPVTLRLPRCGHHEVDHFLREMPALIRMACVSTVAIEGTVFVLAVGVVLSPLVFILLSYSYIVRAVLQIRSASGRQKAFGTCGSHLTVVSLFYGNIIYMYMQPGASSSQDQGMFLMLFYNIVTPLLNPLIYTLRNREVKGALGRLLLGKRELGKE
How it was run: as §1

OR2W5P (Homo sapiens) = target: T9, OR2W5P (Homo sapiens) (UniProt A6NFC9)
T9 sequence (whole entry): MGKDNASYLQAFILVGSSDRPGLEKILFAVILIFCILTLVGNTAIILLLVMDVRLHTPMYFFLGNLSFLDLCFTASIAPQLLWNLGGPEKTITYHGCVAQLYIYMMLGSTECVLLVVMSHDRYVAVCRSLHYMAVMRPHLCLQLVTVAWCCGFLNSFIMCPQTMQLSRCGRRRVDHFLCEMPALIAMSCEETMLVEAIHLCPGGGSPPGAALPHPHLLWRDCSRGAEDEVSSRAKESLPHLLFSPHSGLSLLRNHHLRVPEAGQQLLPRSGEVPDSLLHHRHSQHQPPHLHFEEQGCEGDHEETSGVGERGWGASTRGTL
How it was run: as §1

OR2Y1 (Homo sapiens) = target: T10, OR2Y1 (Homo sapiens) (UniProt Q8NGV0)
T10 sequence (whole entry): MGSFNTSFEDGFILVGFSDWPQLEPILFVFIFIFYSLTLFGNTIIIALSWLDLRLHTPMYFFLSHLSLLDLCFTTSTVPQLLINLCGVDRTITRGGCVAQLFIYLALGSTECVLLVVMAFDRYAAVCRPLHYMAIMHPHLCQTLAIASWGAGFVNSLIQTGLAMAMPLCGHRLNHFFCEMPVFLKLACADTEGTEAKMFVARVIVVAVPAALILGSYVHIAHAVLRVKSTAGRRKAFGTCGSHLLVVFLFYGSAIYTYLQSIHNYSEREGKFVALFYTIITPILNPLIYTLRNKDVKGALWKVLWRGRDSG
How it was run: as §1

OR2Y1 = test system: T11, OR2Y1
T11 sequence (whole entry): T10 sequence (whole entry) with V200L
How it was run: as §1

OR2Z1 (Homo sapiens) = target: T12, OR2Z1 (Homo sapiens) (UniProt Q8NG97)
T12 sequence (whole entry): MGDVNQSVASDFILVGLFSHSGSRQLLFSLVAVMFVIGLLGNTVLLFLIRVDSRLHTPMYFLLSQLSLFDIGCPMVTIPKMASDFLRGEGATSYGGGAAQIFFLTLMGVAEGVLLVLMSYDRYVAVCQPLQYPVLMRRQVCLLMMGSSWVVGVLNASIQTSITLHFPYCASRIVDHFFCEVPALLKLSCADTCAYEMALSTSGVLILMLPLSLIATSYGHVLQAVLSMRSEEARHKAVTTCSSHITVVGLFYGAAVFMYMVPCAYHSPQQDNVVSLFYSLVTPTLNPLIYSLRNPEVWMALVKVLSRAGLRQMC
How it was run: as §1

OR3A1 (Homo sapiens) = target: T13, OR3A1 (Homo sapiens) (UniProt P47881)
T13 sequence (whole entry): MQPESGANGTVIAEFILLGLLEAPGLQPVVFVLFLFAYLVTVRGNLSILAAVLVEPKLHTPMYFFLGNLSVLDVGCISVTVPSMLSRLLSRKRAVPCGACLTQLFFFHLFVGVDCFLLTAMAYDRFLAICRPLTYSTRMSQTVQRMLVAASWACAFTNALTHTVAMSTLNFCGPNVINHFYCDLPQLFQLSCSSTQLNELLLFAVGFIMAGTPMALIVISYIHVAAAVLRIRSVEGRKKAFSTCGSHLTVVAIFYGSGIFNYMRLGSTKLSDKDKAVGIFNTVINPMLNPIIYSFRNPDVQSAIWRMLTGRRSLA
How it was run: as §1

OR3A1 = test system: T14, OR3A1
T14 sequence (whole entry): T13 sequence (whole entry) with R125Q
How it was run: as §1

OR3A2 (Homo sapiens) = target: T15, OR3A2 (Homo sapiens) (UniProt P47893)
T15 sequence (whole entry): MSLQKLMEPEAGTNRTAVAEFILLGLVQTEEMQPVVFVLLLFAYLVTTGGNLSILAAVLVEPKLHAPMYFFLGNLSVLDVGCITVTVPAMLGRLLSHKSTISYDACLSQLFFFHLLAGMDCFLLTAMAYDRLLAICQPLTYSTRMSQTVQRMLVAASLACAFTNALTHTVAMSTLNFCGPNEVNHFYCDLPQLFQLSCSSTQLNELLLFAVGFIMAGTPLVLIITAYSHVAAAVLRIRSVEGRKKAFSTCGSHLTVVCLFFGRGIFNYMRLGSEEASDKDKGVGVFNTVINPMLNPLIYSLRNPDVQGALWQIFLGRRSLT
How it was run: as §1

OR3A2 R317K = test system: T16, OR3A2 R317K
T16 sequence (whole entry): T15 sequence (whole entry) with R317K
How it was run: as §1

OR3A3 (Homo sapiens) = target: T17, OR3A3 (Homo sapiens) (UniProt P47888)
T17 sequence (whole entry): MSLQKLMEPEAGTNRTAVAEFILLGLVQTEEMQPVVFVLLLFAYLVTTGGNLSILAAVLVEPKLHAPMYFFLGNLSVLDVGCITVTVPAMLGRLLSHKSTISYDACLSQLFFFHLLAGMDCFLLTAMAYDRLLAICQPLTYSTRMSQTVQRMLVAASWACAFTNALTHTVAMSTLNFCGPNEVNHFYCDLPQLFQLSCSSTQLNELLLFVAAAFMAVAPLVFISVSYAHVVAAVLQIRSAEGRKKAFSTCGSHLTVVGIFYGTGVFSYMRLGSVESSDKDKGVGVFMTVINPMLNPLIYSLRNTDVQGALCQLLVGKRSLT
How it was run: as §1

OR2T7 (Homo sapiens) = target: T18, OR2T7 (Homo sapiens) (UniProt P0C7T2)
T18 sequence (whole entry): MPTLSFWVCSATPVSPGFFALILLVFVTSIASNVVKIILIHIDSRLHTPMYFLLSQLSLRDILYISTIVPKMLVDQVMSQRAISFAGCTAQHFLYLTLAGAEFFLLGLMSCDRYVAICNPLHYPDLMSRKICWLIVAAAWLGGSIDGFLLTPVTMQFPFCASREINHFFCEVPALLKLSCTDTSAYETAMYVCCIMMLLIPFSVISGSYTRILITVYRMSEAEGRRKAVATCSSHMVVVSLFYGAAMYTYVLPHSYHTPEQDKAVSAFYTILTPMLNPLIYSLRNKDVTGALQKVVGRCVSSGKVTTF
How it was run: as §1

OR2W1 [1] = test system: T19, OR2W1
T19 sequence (whole entry): T6 sequence (whole entry) with D296N
How it was run: as §1

OR2W1 [2] = test system: T20, OR2W1; remark: listed apart in the source
T20 sequence (whole entry): T6 sequence (whole entry) with M81V
How it was run: as §1

Row | SMILES | odorant receptor agonist call (OR2T6 C23G) | odorant receptor agonist call (OR2T7) | odorant receptor agonist call (OR2T8 (Homo sapiens)) | odorant receptor agonist call (OR2V1 (Homo sapiens)) | odorant receptor agonist call (OR2V2 (Homo sapiens)) | odorant receptor agonist call (OR2W1 (Homo sapiens)) | odorant receptor agonist call (OR2W1 G96V) | odorant receptor agonist call (OR2W3 (Homo sapiens)) | odorant receptor agonist call (OR2W5P (Homo sapiens)) | odorant receptor agonist call (OR2Y1 (Homo sapiens)) | odorant receptor agonist call (OR2Y1) | odorant receptor agonist call (OR2Z1 (Homo sapiens)) | odorant receptor agonist call (OR3A1 (Homo sapiens)) | odorant receptor agonist call (OR3A1) | odorant receptor agonist call (OR3A2 (Homo sapiens)) | odorant receptor agonist call (OR3A2 R317K) | odorant receptor agonist call (OR3A3 (Homo sapiens)) | odorant receptor agonist call (OR2T7 (Homo sapiens)) | odorant receptor agonist call (OR2W1 [1]) | odorant receptor agonist call (OR2W1 [2])
1 | CCC1OC(C)=C(O)C1=O (stereo unspecified) | inactive | inactive | inactive | inactive | inactive | inactive | inactive | inactive | inactive | inactive | inactive | inactive | inactive | inactive | inactive | inactive | inactive |  |  | 
2 | CCCCCCC=CCCC=O | inactive |  | inactive | inactive | inactive | inactive | inactive | inactive | inactive | inactive | inactive | inactive | inactive | inactive | inactive | inactive | inactive | inactive |  | 
3 | CCCCC(S)C(C)CO (stereo unspecified) |  |  | inactive | inactive | inactive | inactive |  | inactive | inactive | inactive |  | inactive | inactive |  | inactive |  | inactive | inactive |  | 
4 | CC(=O)C(C)O (stereo unspecified) |  |  |  |  |  | inactive |  |  |  |  |  |  |  |  |  |  |  |  |  | 
5 | CCCC(S)CCOC(C)=O (stereo unspecified) | inactive | inactive | inactive | inactive | inactive | active | active | inactive | inactive | inactive | inactive | inactive | inactive | inactive | inactive | inactive | inactive |  | active | active

— the M2OR odorant receptor database
